Results on four compounds are retold here after publication PMC6272120 (Cancer Science, 2018).

In data set [1] the test system is 786‐O and ACHN cells. The data set can be described thus: Wound healing and transwell migration assay. The class given is cell-based, human. The method in brief:
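Transwell, 8-μm pores: 1 × 10⁴ cells (migration) or 2 × 10⁴ on Matrigel (invasion) in serum-free medium with treatment above complete medium at matching concentration, 24 h. Cells fixed 4% paraformaldehyde, stained .1% crystal violet, counted in 4 random fields. Mean ± SD, 3 experiments.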

Data set [2] deals with E‐cadherin, N‐cadherin, vimentin in 786‐O and ACHN cells. The data set can be described thus: Western blot of EMT‐related proteins. The class given is cell-based, human.
Data set [3] relates to 786‐O cells. Description: Cell viability assay. The class given is cell-based. The settings on record: Homo sapiens. In outline: (§1)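 Cells in RPMI-1640 with 10% FBS, seeded 5 × 10³/well, left overnight. Medium then replaced with test compound at 0, 10, 20, 40, 60, 80 and 100 μmol/L for 24 or 48 h. CCK8 added for 4 h at 37°C; OD read at 490 nm. Mean ± SD of 3 independent experiments.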

The subject of data set [4] is ACHN cells. Description: Cell viability assay. The class given is cell-based. The note with it: Homo sapiens. The method in brief: as §1
The test system of data set [5] is HK‐2 normal renal tubular epithelial cells. The data set can be described thus: Cell viability assay. The settings on record: HK‐2, low doses of TQ (less than 60 μmol/L). The class given is cell-based, human.
The subject of data set [6] is 786‐O and ACHN cells. Description: Transwell invasion assay. The class given is cell-based, human. The settings on record: 0, 20, 40, 60 μmol/L TQ.
Data set [7] has as its system LC3 in 786‐O and ACHN cells. The data set can be described thus: Autophagy detection. The class given is cell-based, human. In outline: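 786-O and ACHN cells pretreated 4 h with AMPK inhibitor (50 μmol/L), then 40 μmol/L test compound 24 h. RIPA lysis with protease/phosphatase inhibitors and PMSF on ice; BCA-normalised; 10%-15% SDS-PAGE, PVDF, 10% milk block 2 h RT; anti-LC3-I/II overnight 4°C, secondary 1 h; ECL detection. Mean ± SD of 3 independent experiments.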

In data set [8] the test system is AMPK/mTOR signaling pathway in 786‐O and ACHN cells. Description: Western blot of AMPK/mTOR signaling pathway. The class given is cell-based, human. The note with it: 0, 20, 40, 60 μmol/L TQ, 24 hours. The method in brief:
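786-O and ACHN cells exposed 24 h to test compound at 0, 20, 40, 60 μmol/L. RIPA lysis with protease/phosphatase inhibitors and PMSF; BCA-normalised; 10%-15% SDS-PAGE, PVDF, 10% milk block. Probed overnight at 4°C for AMPK, p-AMPK (Thr172), mTOR, p-mTOR (Ser2448), p-S6K (Thr389), LC3; secondary 1 h; ECL. Mean ± SD, 3 independent experiments.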

For data set [9], the system named is 786‐O xenograft tumors. Description: Subcutaneous 786‐O xenograft tumor model. The class given is in vivo, nude mice. The method in brief:
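Male nude mice, 5 weeks old, 19-22 g, given 1 × 10⁶ 786-O cells s.c. with Matrigel in the right flank. At 100-150 mm³, randomised 5 per group: intraperitoneal DMSO or test compound 20 mg/kg every 3 days. Volume ((length × width²) × .5) and body weight recorded every 3 days. Tumours excised and weighed after 30 days. Mean ± SD.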

Data set [10] deals with lung metastasis of 786‐O cells. The data set can be described thus: Metastatic tumor model, luciferase‐tagged 786‐O cells via tail veins. The class given is in vivo, nude mice. The settings on record: vs control. The method in brief:
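Male nude mice, 5 weeks old, 19-22 g, received luciferase-tagged 786-O cells by tail vein, then two groups. Dosing was intraperitoneal DMSO (control) or test compound 20 mg/kg every 3 days. At day 30: D-luciferin 150 mg/kg i.p., 10 min wait, chloral hydrate anaesthesia, then bioluminescence imaging. Lung tumours harvested and H&E-stained.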

Data set [11] has as its system RCC cells. Description: Comparison of TQ with everolimus. The note with it: Figure S3. The class given is cell-based, human.
Setting [12] is: 3‐MA 5 mmol/L with TQ 40 μmol/L.
[13] abbreviates: TQ 20 mg/kg intraperitoneal every 3 days, 30 days.
[14] abbreviates: compound C 50 μmol/L pretreatment 4 hours, then TQ 40 μmol/L 24 hours.

For orientation: IC50 means the concentration that gives 50% inhibition.

Bounds are passed on as bounds.

Regarding `Cn1cnc(N)c2ncnc1-2` [3‐MA, 3‐methyladenine], in data set [1] (setting [12]), the “effect on anti‐migratory ability of TQ” value is recorded as “remarkably attenuated”. For the same compound, the “effect on TQ‐induced MET” value in data set [2] (setting [12]) is reported as “abate TQ‐induced MET”.

Regarding `CC1=CC(=O)C(C(C)C)=CC1=O` [TQ, 2‐methyl‐5‐isopropyl‐1,4‐benzoquinone], the IC50 in data set [3] (786-0, 24 h, read-out: IC50 value, inhibition on cell growth) is 55 µM; in data set [4] (24 h, read-out: IC50 value, inhibition on cell growth) it was 72 µM. The inhibition at 40 µM in data set [3] (786-0, read-out: inhibitory rate of cell proliferation) is under 20%; in data set [4] (read-out: inhibitory rate of cell proliferation), under 20%. In [5], the “effect on cell growth of normal cells” value is “no significant decrease in cell growth”. Also, in data set [1] (wound healing 40 μmol/L, transwell 0, 20, 40, 60 μmol/L, 24 hours), the cancer cell migration result is “attenuated cancer cell migration in a time‐dependent and concentration‐dependent manner”. Besides, the “number of invaded cells” value in [6] is on record as “number of invaded cells decreased with the increase of TQ concentration”. Further, the “expression of EMT markers” value in data set [2] (different concentrations for 24 hours or 40 μmol/L for different times) was “upregulated epithelial markers (E‐cadherin), while downregulating mesenchymal markers (N‐cadherin, vimentin)”. In addition, the “LC3 puncta (autophagosomes and autolysosomes)” value in data set [7] (40 μmol/L TQ, 24 hours, vs control group) was “number of both yellow and red puncta increased dramatically”. The “LC3‐II expression” value in [7] (western blot, different concentrations of TQ) is “upregulate LC3‐II in a concentration‐dependent manner”. Also, the “expression of p‐AMPK” value in [8] was “elevated”. In addition, in data set [8], the “expressions of p‐mTOR and p‐S6K” value was “reduced”. Also, the “tumor growth / tumor weight vs control” value in data set [9] (setting [13]) is “TQ inhibited RCC cell growth in vivo”. Also, in [9] (immunohistochemistry and western blot, TQ 20 mg/kg), the “expression of E‐cadherin and N‐cadherin in xenograft tumors” value was “increased expression of E‐cadherin and decreased expression of N‐cadherin”. Further, in [10] (setting [13]), the “lung metastasis (bioluminescence)” value is reported as “significantly inhibited lung metastasis”. In [10] (TQ 20 mg/kg), the “number of metastatic nodules in the lungs (H&E)” value is reported as “significant decrease in the number of metastatic nodules”.

As to `c1cc(-c2cnn3cc(-c4ccc(OCCN5CCCCC5)cc4)cnc23)ccn1` [compound C], the “effect on TQ anti‐migratory and anti‐invasive effects (transwell)” value in data set [1] (setting [14]) is “attenuated the migratory and invasive capacities of autophagy induced by TQ”. The “effect on TQ‐induced MET” value in data set [2] (setting [14]) is “weakened TQ‐induced MET”. Moreover, in data set [7] (setting [14]), the “effect on TQ‐induced LC3” value was “effects of TQ on LC3 could be receded”.

In the case of `CO[C@H]1C[C@@H]2CC[C@@H](C)[C@@](O)(O2)C(=O)C(=O)N2CCCC[C@H]2C(=O)O[C@H]([C@H](C)C[C@@H]2CC[C@@H](OCCO)[C@H](OC)C2)CC(=O)[C@H](C)/C=C(\C)[C@@H](O)[C@@H](OC)C(=O)[C@H](C)C[C@H](C)/C=C/C=C/C=C/1C` [everolimus], in data set [11], the “inhibiting migration and invasion, inducing autophagy and MET, compared with TQ” value is listed as “significantly more potent than TQ”.
